Assay results published in ChEMBL document CHEMBL1255368, “Posaconazole against Candida glabrata isolates with various susceptibilities to fluconazole” (2008).
Values after ≈ are worked out from the molar mass of the structure shown. Active and inactive are the calls of the source.

What was measured:
[1] = tested on: Nakaseomyces glabratus; test: Antifungal activity against Candida glabrata isolate 4293 after 48 hrs by microdilution method; type: functional
Procedure, shortened: (§1)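 CLSI M27-A2 broth microdilution. Final ranges: POS, CAS, AMB 0.0078–8.0 μg/ml; FLC 0.125–64 μg/ml. Incubated at 35°C, read at 24 and 48 h by OD490. MIC for POS, FLC, CAS: first concentration giving 50% lower turbidity than control; for AMB: 90% lower. Run in quintuplicate; C. parapsilosis ATCC 22019 as quality control.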

[2] = tested on: Nakaseomyces glabratus; test: Fungicidal activity against Candida glabrata isolate 4293 assessed as 99.9% reduction of initial fungal load at 8 times MIC […] using colony count method by time-kill method; type: functional, organism-based
[3] = tested on: Nakaseomyces glabratus; test: Fungicidal activity against Candida glabrata isolate 4198 assessed as 99.9% reduction of initial fungal load at 8 times MIC after 48 hrs using colony count method by time-kill method; type: functional, organism-based; conditions: in the assay text read “after 24 hrs” for “after 48 hrs”
Procedure, shortened: (§2)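 Time-kill assay. The inoculum was set to 0.5 McFarland in water and diluted 1:10 into MOPS-buffered RPMI 1640 with drug at 0.5× or 8× MIC, then shaken at 35°C. Samples were taken at 0, 2, 4, 8 and 24 h, serially diluted and plated in triplicate on Sabouraud agar, with 48 h at 35°C. Detection limit was 20 CFU/ml. Fungicidal was defined as a 99.9% drop from the initial inoculum. Each isolate was tested at least twice.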

[4] = tested on: Nakaseomyces glabratus; test: Antifungal activity against Candida glabrata isolate 4205 after 48 hrs by microdilution method; type: functional; procedure, shortened: as §1
[5] = tested on: Nakaseomyces glabratus; test: Fungistatic activity against Candida glabrata isolate 4198 assessed as 99.9% reduction of initial fungal load at 0.5 times MIC after 48 hrs using colony count method by time-kill method; type: functional, organism-based
Procedure, shortened: (§3)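 0.5 McFarland suspension from a 48-h plate, diluted 1:10 into MOPS-buffered RPMI 1640 with drug at 0.5× or 8× MIC. Shaken at 35°C; sampled at 0, 2, 4, 8 and 24 h, serially diluted and plated in triplicate on Sabouraud agar for 48 h at 35°C. Detection limit 20 CFU/ml; fungicidal = 99.9% fall from initial inoculum. Each isolate tested at least twice.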

[6] = tested on: Nakaseomyces glabratus; test: Fungicidal activity against Candida glabrata isolate 4205 assessed as 99.9% reduction of initial fungal load at 8 times MIC […] using colony count method by time-kill method; type: functional, organism-based; procedure, shortened: as §2
[7] = tested on: Candida parapsilosis; test: Fungistatic activity against Candida parapsilosis ATCC 22019 assessed as 99.9% reduction of int initial fungal load at 8 times MIC after 48 hrs using colony count method by time-kill method; type: functional, organism-based
[8] = tested on: Nakaseomyces glabratus; test: Antifungal activity against Candida glabrata isolate 4198 after 48 hrs by microdilution method; type: functional; conditions: isolate 4198, 48 h; procedure, shortened: as §1
[9] = tested on: Nakaseomyces glabratus; test: Fungistatic activity against Candida glabrata 4370 assessed as 99.9% reduction of int initial fungal load at 0.5 times MIC after 48 hrs using colony count method by time-kill method; type: functional, organism-based; procedure, shortened: as §3
[10] = tested on: Candida parapsilosis; test: Fungistatic activity against Candida parapsilosis ATCC 22019 assessed as 99.9% reduction of int initial fungal load at 0.5 times MIC after 48 hrs using colony count method by time-kill method; type: functional, organism-based
[11] = tested on: Candida parapsilosis; test: Antifungal activity against Candida parapsilosis ATCC 22019 after 48 hrs by microdilution method; type: functional; conditions: Lodderomyces parapsilosis, ATCC 22019, 48 h; procedure, shortened: as §1
[12] = tested on: Nakaseomyces glabratus; test: Fungistatic activity against Candida glabrata isolate 4205 assessed as 99.9% reduction of initial fungal load at 0.5 times MIC after 48 hrs using colony count method by time-kill method; type: functional, organism-based; procedure, shortened: as §3
[13] = tested on: Nakaseomyces glabratus; test: Fungistatic activity against Candida glabrata 4370 assessed as 99.9% reduction of int initial fungal load at 8 times MIC after 48 hrs using colony count method by time-kill method; type: functional, organism-based; procedure, shortened: as §3
[14] = tested on: Nakaseomyces glabratus; test: (§4) Antifungal activity against 2.44 x 10^8 CFU fluconazole-susceptible Candida glabrata isolate 4293 infected neutropenic CD1 mouse disseminated candidiasis model assessed as reduction in kidney tissue fungal burden at 1 mg/kg/day, ip administered 24 hrs post infection measured 7 days post infection by colony count method; type: functional, organism-based
Procedure, shortened: (§5)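 Neutropenia induced in male CD1 mice (25 g) with cyclophosphamide 200 mg/kg i.p. on days −4, +1 and +4. Mice were infected i.v. via the tail vein (0.2 ml). Drug was given i.p. at […], starting 24 h post-challenge, for 6 consecutive days. Kidney pairs were homogenized on day 7 and plated on Sabouraud dextrose agar for CFU counts. Groups had 7–8 mice.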

[15] = tested on: Nakaseomyces glabratus; test: Antifungal activity against Candida glabrata isolate 4370 after 48 hrs by microdilution method; type: functional; procedure, shortened: as §1
[16] = tested on: Nakaseomyces glabratus; test: as §4, with “1.04” for “2.44”; type: functional, organism-based; procedure, shortened: as §5
[17] = tested on: Nakaseomyces glabratus; test: Fungistatic activity against Candida glabrata isolate 4293 assessed as 99.9% reduction of initial fungal load at 0.5 times MIC after 48 hrs using colony count method by time-kill method; type: functional, organism-based; procedure, shortened: as §3
[18] = tested on: Nakaseomyces glabratus; test: Antifungal activity against Candida glabrata isolate 4293 after 24 hrs by microdilution method; type: functional
Procedure, shortened: (§6)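 CLSI M27-A2 broth microdilution. Final drug ranges were 0.0078–8.0 μg/ml for POS, CAS and AMB, and 0.125–64 μg/ml for FLC. Plates were incubated at 35°C and read by OD490 at 24 h. The MIC was the first concentration giving 50% turbidity reduction versus control (POS, FLC, CAS) or 90% (AMB). Run in quintuplicate.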

[19] = tested on: Nakaseomyces glabratus; test: Antifungal activity against Candida glabrata isolate 4205 after 24 hrs by microdilution method; type: functional; procedure, shortened: as §1
[20] = tested on: Nakaseomyces glabratus; test: Antifungal activity against Candida glabrata isolate 4198 after 24 hrs by microdilution method; type: functional; conditions: isolate 4198, 24 h; procedure, shortened: as §1
[21] = tested on: Candida parapsilosis; test: Antifungal activity against Candida parapsilosis ATCC 22019 after 24 hrs by microdilution method; type: functional; conditions: Lodderomyces parapsilosis, ATCC 22019, 24 h; procedure, shortened: as §6
[22] = tested on: Nakaseomyces glabratus; test: Antifungal activity against Candida glabrata isolate 4370 after 24 hrs by microdilution method; type: functional; procedure, shortened: as §1
[23] = tested on: Nakaseomyces glabratus; test: as §4, with “against 1.04” for “against 2.44”, “at 30” for “at 1”, “mg/kg/day, po” for “mg/kg/day, ip”; type: functional, organism-based
Procedure, shortened: (§7)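 Male CD1 mice (25 g) made neutropenic with cyclophosphamide 200 mg/kg i.p. on days −4, +1 and +4, then infected i.v. via the lateral tail vein (0.2 ml). Dosing started 24 h post-challenge, once daily for 6 days, 0.2 ml: POS by oral gavage, FLC i.p. On day 7, homogenized kidneys (entire organ) plated on Sabouraud agar; CFU per kidney pair; 7–8 mice per group.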

[24] = tested on: Nakaseomyces glabratus; test: as §4, with “at 15” for “at 1”, “mg/kg/day, po” for “mg/kg/day, ip”; type: functional, organism-based; procedure, shortened: as §7
[25] = tested on: Nakaseomyces glabratus; test: Fungistatic activity against Candida glabrata isolate 4198 assessed as 99.9% reduction of initial fungal load at 8 times MIC after 48 hrs using colony count method by time-kill method; type: functional, organism-based; procedure, shortened: as §3
[26] = tested on: Nakaseomyces glabratus; test: Fungistatic activity against Candida glabrata isolate 4293 assessed as 99.9% reduction of initial fungal load at 8 times MIC after 48 hrs using colony count method by time-kill method; type: functional, organism-based; procedure, shortened: as §3
[27] = tested on: Nakaseomyces glabratus; test: as §4, with “against” for “against 2.44 x 10^8 CFU”, “isolate 4205” for “isolate 4293”, “at 30” for “at 1”, “mg/kg/day, po” for “mg/kg/day, ip”; type: functional, organism-based; procedure, shortened: as §7
[28] = tested on: Nakaseomyces glabratus; test: Fungistatic activity against Candida glabrata isolate 4205 assessed as 99.9% reduction of initial fungal load at 8 times MIC after 48 hrs using colony count method by time-kill method; type: functional, organism-based
[29] = tested on: Nakaseomyces glabratus; test: as §4, with “against 1.04” for “against 2.44”, “at 25” for “at 1”; type: functional, organism-based
[30] = tested on: Nakaseomyces glabratus; test: as §4, with “at 25” for “at 1”; type: functional, organism-based; procedure, shortened: as §7
[31] = tested on: Nakaseomyces glabratus; test: Antifungal activity against fluconazole-resistant Candida glabrata isolate 4198 infected neutropenic CD1 mouse disseminated candidiasis model assessed as reduction in kidney tissue fungal burden at 30 mg/kg/day, po administered 24 hrs post infection measured 7 days post infection by colony count method; type: functional, organism-based; procedure, shortened: as §7

Row | SMILES | MIC [1] | Activity [2] | Activity [3] | MIC [4] | Activity [5] | Activity [6] | Activity [7] | MIC [8] | Activity [9] | Activity [10] | MIC [11] | Activity [12] | Activity [13] | Activity [14] | MIC [15] | Activity [16] | Activity [17] | Activity [25] | Activity [26] | Activity [27] | also measured
1 | C[C@@H]1[C@H](O)[C@@H](C)/C=C/C=C/C=C/C=C/C=C/C=C/C=C/[C@H](O[C@@H]2O[C@H](C)[C@@H](O)[C@H](N)[C@@H]2O)C[C@@H]2O[C@](O)(C[C@@H](O)C[C@@H](O)[C@H](O)CC[C@@H](O)C[C@@H](O)CC(=O)O[C@H]1C)C[C@H](O)[C@H]2C(=O)O [AMPHOTERICIN B] | 0.5 µg/mL (≈ 0.541 µM) | Active | Active | 0.5 µg/mL (≈ 0.541 µM) | Active | Active | Active | 0.5 µg/mL (≈ 0.541 µM) | Active | Active | 1 µg/mL (≈ 1.08 µM) | Active | Active | Active | 1 µg/mL (≈ 1.08 µM) | Active | Active |  |  |  | 
2 | CC[C@H](C)C[C@H](C)CCCCCCCCC(=O)N[C@H]1C[C@@H](O)[C@@H](NCCN)NC(=O)[C@@H]2[C@@H](O)CCN2C(=O)[C@H]([C@H](O)CCN)NC(=O)[C@H]([C@H](O)[C@@H](O)c2ccc(O)cc2)NC(=O)[C@@H]2C[C@@H](O)CN2C(=O)[C@H]([C@@H](C)O)NC1=O [CASPOFUNGIN] |  | inactive | inactive |  | Active | inactive |  |  | Active | Active |  | Active |  | Active |  | Active | Active |  |  |  | MIC [18]: ≤ 0.03 µg/mL; MIC [19]: 0.25 µg/mL (≈ 0.229 µM); MIC [20]: 0.25 µg/mL (≈ 0.229 µM); MIC [21]: 0.25 µg/mL (≈ 0.229 µM); MIC [22]: 0.125 µg/mL (≈ 0.114 µM)
3 | CC[C@@H]([C@H](C)O)n1ncn(-c2ccc(N3CCN(c4ccc(OC[C@@H]5CO[C@@](Cn6cncn6)(c6ccc(F)cc6F)C5)cc4)CC3)cc2)c1=O [POSACONAZOLE] | 0.25 µg/mL (≈ 0.357 µM) |  |  | ≤ 0.03 µg/mL | Active |  | Active | 0.5 µg/mL (≈ 0.713 µM) | Active | Active | ≤ 0.03 µg/mL | Active | Active |  | 0.06 µg/mL (≈ 0.0856 µM) | inactive | Active | Active | Active | Active | Activity [23]: Active; Activity [24]: Active; Activity [28]: Active; Activity [29]: Active; Activity [30]: Active; Activity [31]: Active
4 | OC(Cn1cncn1)(Cn1cncn1)c1ccc(F)cc1F [FLUCONAZOLE] | 32 µg/mL (≈ 104 µM) |  |  | 1 µg/mL (≈ 3.27 µM) | Active |  | Active | > 64 µg/mL | Active | Active | 4 µg/mL (≈ 13.1 µM) | Active | Active | Active | 16 µg/mL (≈ 52.2 µM) |  | Active | Active | Active | Active | Activity [28]: Active; Activity [29]: inactive; Activity [30]: Active; Activity [31]: inactive
